Active and inactive are the calls of the source. The rule behind the calls is not given here.
Key:
MCF7 [1] = assay: Potentiation of TRAIL-induced cytotoxicity against human MCF7 cells assessed as reduction in cell growth at cytotoxic IC50 measured after 48 hrs by MTT assay; format: functional, cell-based
How it was run: (§1)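 Viability read by MTT. Growth inhibition calculated as OD570 of untreated minus OD570 of treated cells; mean and SD.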

[2] = Cytotoxicity against human SA cells measured after 48 hrs by MTT assay; format: functional, cell-based; conditions: +SA cell
How it was run: (§2)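 Seeded at 7x10^3 cells/well and allowed 24 h to attach. Compounds added at final 0 to 200 μM and incubated 48 h. Viability read by MTT. IC50 taken as the concentration giving 50% growth inhibition; mean ± SD, N = 4.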

SiHa = assay: Cytotoxicity against human SiHa cells measured after 48 hrs by MTT assay; format: functional, cell-based; how it was run: as §2
SW-620 [3] = assay: Potentiation of TRAIL-induced cytotoxicity against human SW620 cells assessed as reduction in cell growth at cytotoxic IC50 measured after 48 hrs by MTT assay; format: functional, cell-based; how it was run: as §1
HeLa = assay: Potentiation of TRAIL-induced cytotoxicity against human HeLa cells assessed as reduction in cell growth at cytotoxic IC50 measured after 48 hrs by MTT assay; format: functional, cell-based; how it was run: as §1
HepG2 [4] = assay: Potentiation of TRAIL-induced cytotoxicity against human HepG2 cells assessed as reduction in cell growth at cytotoxic IC50 measured after 48 hrs by MTT assay; format: functional, cell-based; how it was run: as §1
MCF7 [5] = assay: Cytotoxicity against human MCF7 cells measured after 48 hrs by MTT assay; format: functional, cell-based; conditions: MCF7, 48 h; how it was run: as §2
SW-620 [6] = assay: Cytotoxicity against human SW620 cells measured after 48 hrs by MTT assay; format: functional, cell-based; conditions: SW-620, 48 h; how it was run: as §2
A-431 = assay: Cytotoxicity against human A431 cells measured after 48 hrs by MTT assay; format: functional, cell-based; conditions: A-431, 48 h; how it was run: as §2
LS-411N = assay: Potentiation of TRAIL-induced cytotoxicity against human LS411N cells assessed as reduction in cell growth at cytotoxic IC50 measured after 48 hrs by MTT assay; format: functional, cell-based; how it was run: as §1
HepG2 [7] = assay: Cytotoxicity against human HepG2 cells measured after 48 hrs by MTT assay; format: functional, cell-based; conditions: HepG2, 48 h; how it was run: as §2
SW-620 [8] = assay: Induction of apoptosis in human SW620 cells assessed as XIAP protein level at 15 uM measured after 48 hrs by Western blot analysis relative to beta-actin (reference value: 1); format: functional
SW-620 [9] = assay: Induction of apoptosis in human SW620 cells assessed as Bcl-xl protein level at 20 uM measured after 48 hrs by Western blot analysis relative to beta-actin (reference value: 1); format: functional
SW-620 [10] = assay: Induction of apoptosis in human SW620 cells assessed as XIAP protein level at 20 uM measured after 48 hrs by Western blot analysis relative to beta-actin (reference value: 1); format: functional
SW-620 [11] = assay: Toxicity in athymic mouse xenografted with human SW620 cells assessed as serum creatine kinase level at 100 mg/kg administered as injection every other day for 15 days measured post last dose by ELISA (reference value: 1.94 +/- 1.04 U/L); conditions: in vivo, 360 h
SW-620 [12] = assay: Antitumor activity against human SW620 cells xenografted in athymic mouse assessed as suppression of tumor growth at 100 mg/kg administered as injection every other day for 15 days measured during compound dosing; format: functional, organism-based
How it was run: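 SW620 colon carcinoma cells (3x10^6 per mouse) implanted subcutaneously in athymic mice. Randomised at 60-80 mm³ tumour size, n=6 per group. Dosed 100 mg/kg on alternate days for 15 days. Vehicle control received 200 μL 1% polyoxyethylated castor oil. Tumour measured in three diameters with a caliper to give volume.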

SW-620 [13] = assay: Induction of apoptosis in human SW620 cells assessed as morphological changes by measuring appearance of shining cells at cytotoxic IC50 measured after 8 to 24 hrs by Hoechst 33342 staining based fluorescence microscopic analysis; format: functional, cell-based
SW-620 [14] = assay: Induction of apoptosis in human SW620 cells assessed as Bcl-xl protein level at 10 uM measured after 48 hrs by Western blot analysis relative to beta-actin (reference value: 1); format: functional
SW-620 [15] = assay: Induction of apoptosis in human SW620 cells assessed as Bcl-xl protein level at 15 uM measured after 48 hrs by Western blot analysis relative to beta-actin (reference value: 1); format: functional
SW-620 [16] = assay: Induction of apoptosis in human SW620 cells assessed as XIAP protein level at 10 uM measured after 48 hrs by Western blot analysis relative to beta-actin (reference value: 1); format: functional

| Structure (SMILES) | Activity (MCF7 [1]) | IC50 [2] [µM] | IC50 (SiHa) [µM] | Activity (SW-620 [3]) | Activity (HeLa) | Activity (HepG2 [4]) | IC50 (MCF7 [5]) [µM] | IC50 (SW-620 [6]) [µM] | IC50 (A-431) [µM] | Activity (LS-411N) | IC50 (HepG2 [7]) [µM] | fold change (FC) (SW-620 [8]) | fold change (FC) (SW-620 [9]) | fold change (FC) (SW-620 [10]) | Activity (SW-620 [11]) [U/L] | Activity (SW-620 [12]) | Activity (SW-620 [13]) | fold change (FC) (SW-620 [14]) | fold change (FC) (SW-620 [15]) | fold change (FC) (SW-620 [16]) |
| --- | --- | --- | --- | --- | --- | --- | --- | --- | --- | --- | --- | --- | --- | --- | --- | --- | --- | --- | --- | --- |
| CCCCCCCCCCCCNC(=O)[C@@H](NC(=O)c1ccccc1)[C@@H](C)O | Active | 75.5 | 63.9 | Active | Active | Active | 36.6 | 200 | 41.2 | Active | – | – | – | – | – | – | – | – | – | – |
| CCCCCCCCCCCCCCCCCCNC(=O)[C@@H](NC(=O)c1nccc2ccccc12)[C@@H](C)O | Active | 49.1 | 51.2 | Active | Active | Active | 30.8 | – | 44.1 | Active | 96.9 | – | – | – | – | – | – | – | – | – |
| CCCCCCCCCCCCNC(=O)[C@@H](NC(=O)c1nccc2ccccc12)[C@@H](C)O | Active | 51.9 | 56.6 | Active | Active | Active | 50.5 | 65.8 | 62.8 | Active | 65.7 | – | – | – | – | – | – | – | – | – |
| CCCCCCCCNC(=O)[C@@H](NC(=O)c1cccs1)[C@@H](C)O | Active | 60.9 | 91.9 | Active | Active | Active | 72.5 | – | 32.1 | Active | – | – | – | – | – | – | – | – | – | – |
| CCCCCCCCCCCCCCNC(=O)[C@@H](NS(=O)(=O)c1ccc(C)cc1)[C@@H](C)O | – | 10.9 | 19.2 | – | – | – | 12.9 | 15.2 | 12 | – | 10.9 | 1 | 0.67 | 0.94 | 2.32 | Active | Active | 0.88 | 0.73 | 1.06 |
| CCCCCCCCNC(=O)[C@@H](NC(=O)c1cc2ccccc2o1)[C@@H](C)O | Active | 40.8 | 66.5 | Active | Active | Active | 47.2 | 200 | 52.7 | Active | 81.3 | – | – | – | – | – | – | – | – | – |
| CCCCCCCCCCCCNC(=O)[C@@H](NC(=O)c1ccco1)[C@@H](C)O | Active | 93.5 | 64.3 | Active | Active | Active | 67.5 | 87.5 | 92.4 | Active | – | – | – | – | – | – | – | – | – | – |
| C/C=C/C=C/C(=O)N[C@H](C(=O)NCCCCCCCC)[C@@H](C)O | Active | 40.4 | – | Active | Active | Active | – | 200 | 58.2 | Active | – | – | – | – | – | – | – | – | – | – |
| CCCCCCCCCCCCCCNC(=O)[C@@H](NC(=O)Cc1c[nH]c2ccccc12)[C@@H](C)O | – | 11.5 | 4.8 | – | – | – | 6.81 | 22 | 15.5 | – | 21.1 | 0.86 | 0.47 | 0.06 | 2.44 | Active | Active | 1.32 | 1.46 | 1.03 |
| CCCCCCCCCCCCCCNC(=O)[C@@H](NC(=O)c1cc2ccccc2n1C)[C@@H](C)O | – | 25.7 | 26.5 | – | – | – | 25.7 | 21.5 | 13.7 | – | 34.5 | – | – | – | – | – | Active | – | – | – |
| CCCCCCCCCCCCCCNC(=O)[C@@H](N)[C@@H](C)O | – | 11 | 11 | – | – | – | 10.7 | 18.7 | 14.6 | – | – | 1.29 | 0.34 | 0.15 | 2.98 | Active | – | 0.82 | 0.68 | 1.22 |
| CCCCCCCCCCCCCCNC(=O)[C@@H](NS(=O)(=O)c1ccc2ccccc2c1)[C@@H](C)O | – | 10.2 | 11.1 | – | – | – | 12.2 | 9.36 | 19.6 | – | 11.4 | 1.14 | 0.55 | 0.93 | 2.63 | Active | Active | 1.05 | 1.08 | 1.21 |
